TAAR1 ag = human TAAR1 agonists, primary screen, Fluo-8 calcium fluorescence, CHO RD-HGA16 cells. hit rate 0.99% among 360,000. vehicle wells 0%, saturating PEA agonist 100%. activation, % at 3 µM. AID 624467, 2012;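 active means activation above the mean activation of all test compounds in the run plus 3 SD, cut at about 38% in these data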
Target sequence (Q96RJ0 whole entry, looked up): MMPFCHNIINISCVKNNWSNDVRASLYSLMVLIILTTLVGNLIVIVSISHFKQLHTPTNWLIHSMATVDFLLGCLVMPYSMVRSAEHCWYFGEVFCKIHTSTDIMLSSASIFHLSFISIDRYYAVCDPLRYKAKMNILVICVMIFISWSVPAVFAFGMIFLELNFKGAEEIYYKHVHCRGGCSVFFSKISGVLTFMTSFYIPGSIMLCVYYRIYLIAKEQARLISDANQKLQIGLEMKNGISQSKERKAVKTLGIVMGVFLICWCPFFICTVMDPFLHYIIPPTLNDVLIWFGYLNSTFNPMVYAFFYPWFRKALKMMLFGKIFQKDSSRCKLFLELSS
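Assay system: CHO-derived RD-HGA16 cells with stable Gα16 and human TAAR1; timing: 17-24 h seeding, 75 min 37 °C dye, 30 min RT; read-out: % activation from peak over basal fluorescence ratio, DMSO-to-PEA scaled; measured by: kinetic Fluo-8 calcium fluorescence; benchmarks: low control DMSO, high control PEA (EC100); doses: 3 µM single concentration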
GPR7 antag = GPR7 receptor antagonists, primary screen, cell-based, fluorescence, single concentration. hit rate 1.1% among 290,000. Neuropeptides B/W receptor type 1 (Homo sapiens), P48145. GPR7-expressing cells, fluorescence antagonist assay. inhibition, % at 4.4 µM; in the data active means inhibition above about 16%, passing the limit was not always enough;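 further: cells stimulated with the agonist NPW; 0% = agonist with vehicle and 100% = vehicle without agonist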
Target sequence (P48145 whole entry, looked up): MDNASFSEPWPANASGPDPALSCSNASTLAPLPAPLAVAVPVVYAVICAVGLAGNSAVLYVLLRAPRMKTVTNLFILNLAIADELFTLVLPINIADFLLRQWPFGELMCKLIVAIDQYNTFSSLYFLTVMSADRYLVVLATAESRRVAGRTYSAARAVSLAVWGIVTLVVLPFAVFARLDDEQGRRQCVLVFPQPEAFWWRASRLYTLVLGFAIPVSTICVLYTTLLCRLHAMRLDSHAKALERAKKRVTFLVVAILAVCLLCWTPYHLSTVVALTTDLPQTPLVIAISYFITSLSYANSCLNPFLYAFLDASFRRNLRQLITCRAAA
CHO parental Ca = ATP-evoked calcium signal inhibitors, parental CHO, primary screen, counter-screen for OX1R antagonist project, cell-based, fluorescence, Fluo-8 calcium dye; parental CHO-K1, ATP-induced calcium, Fluo-8 fluorescence; inhibition, % at 5.6 µM; hit rate 0.63% among 330,000;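 active means inhibition above that plate's mean sample inhibition plus 3 SD, cut at about 26% in these data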;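 further: 0% = ATP-challenged DMSO wells and 100% = DMSO wells without ATP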
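material = parental CHO cells | also added = ATP as calcium-mobilizing challenge | dosing = single point at 5.6 µM | detection = intracellular calcium via Fluo-8 no-wash fluorescent dye | read-out = % inhibition | benchmarks = low control ATP plus DMSO, high control DMSO only | repeats = one well per compound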
OX1R antag-1 = antagonists of human orexin 1 receptor (OX1R) | OX1R-expressing cells, FRET antagonist read-out | inhibition, % at 6.6 µM | hit rate 1.8% among 330,000 | AID 485270, 2010; in the data active means inhibition mostly above about 38%, no sharp cut-off; inactive means mostly below about 40%;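 further: 0% = agonist challenge alone and 100% = reference antagonist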
TAAR1 antag = human TAAR1 antagonists, primary screen, Fluo-8 calcium fluorescence, CHO RD-HGA16 cells | Trace amine-associated receptor 1 (Homo sapiens), Q96RJ0 | antagonist | inhibition, % at 3 µM | hit rate 1.5% among 360,000;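 active means inhibition above a per-plate cutoff, the mean inhibition of test compounds on that plate plus 3 SD, cut at about 49% in these data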;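 further: 0% = DMSO plus EC80 beta-PEA response and 100% = DMSO alone without agonist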
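System: CHO RD-HGA16 cells bearing hTAAR1. Reagent: EC80 β-phenethylamine stimulus. Schedule: seeding 17-24 h prior, 75-min 37 °C, 30-min RT dye loading. Signal: Fluo-8 intracellular calcium dye fluorescence, real-time kinetic reads. Read-out: % inhibition from peak post-agonist over basal fluorescence ratio. Benchmarks: vehicle wells and EC80 agonist wells. Replicates: n of 1.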
OX1R antag-2 = OX1R (HCRTR1) antagonists, primary screen, fluorescence, CHO/OX1R cells, Fluo-8 calcium, orexin A | Orexin/Hypocretin receptor type 1 (Homo sapiens), O43613 | AID 434989, 2010 | hit rate 0.43% among 330,000 | inhibition, % at 5 µM | Fluo-8 calcium fluorescence;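 active means inhibition above its plate's threshold, mean inhibition of all tested compounds on the plate plus 3 SD, cut at about 37% in these data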;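 further: 0% = orexin A challenge wells and 100% = SB-334867-A antagonist wells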
TAAR1 nonsel count = nonselective antagonists in TAAR1 counter-screen cells, counter-screen for hTAAR1 antagonist project, cell-based, fluorescence, calcium; shares compounds with TAAR1 antag; counterscreen cell line, antagonist mode; inhibition, % at 3 µM; hit rate 77% among 2,400; in the data active means inhibition above about 22%;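 further: CHO-Ga16 host cells stimulated with ATP at an EC80 level; 0% = agonist EC80 plus vehicle and 100% = vehicle without agonist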
TAAR1 antag conf = human TAAR1 antagonists, retest of hits, confirmation, cell-based, fluorescence; shares compounds with TAAR1 antag; hit rate 40% among 2,400; inhibition, % at 3 µM; TAAR1-expressing cells, fluorescence antagonist read-out; in the data active means inhibition above about 49%;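 further: CHO-Ga16 host cells challenged with agonist PEA near its EC80; 0% = agonist at EC80 plus vehicle and 100% = vehicle with no agonist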
Ga16 ag counter = calcium activation in Ga16-expressing cells, counter-screen for TAAR1 antagonist project, cell-based, fluorescence. shares compounds with TAAR1 antag. agonist counterscreen. activation, % at 3 µM. hit rate 18% among 2,400. AID 651953, 2012; in the data active means activation above about 12%;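 further: 0% = vehicle wells and 100% = saturating stimulus response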
TAAR1 ag count = TAAR1 activation by candidate antagonists – cell-based, fluorescence, counter-screen for TAAR1 antagonist project. hTAAR1 cell line, agonist mode. hit rate 2% among 2,400. shares compounds with TAAR1 antag. activation, % at 3 µM; in the data active means activation above about 37%;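 further: CHO cells stably expressing TAAR1 with calcium dye readout; 0% = DMSO vehicle and 100% = full agonist response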
An asterisk follows results filed as active; · = no result shown; ! = a repeat was not active. Most compounds without a hit are left out; they make up all but 4.5% or so of the library.

SMILES	TAAR1 ag	GPR7 antag	CHO parental Ca	OX1R antag-1	TAAR1 antag	OX1R antag-2	TAAR1 nonsel count	TAAR1 antag conf	Ga16 ag counter	TAAR1 ag count
C=CC[C@@H](CC(=O)OC(C)(C)C)C(=O)OC[C@H]1CCCN1C(=O)[C@@H](CC=C)CC(=O)N[C@H](CO)Cc1ccccc1	17.4	·	-15.0	10.6	60.9*	-3.7	35.6*	43.1	7.6	7.0
COc1ccccc1CN(Cc1nc2ccccc2c(=O)[nH]1)S(=O)(=O)c1ccc(C)cc1	1.2	-2.2	-25.5	24.6	52.7*	-8.9	14.5	37.9	7.6	10.5
COCCC(=O)N1CCCC(C(=O)c2ccc(C(F)(F)F)cc2)C1 (stereo not drawn)	7.8	-7.2	-4.0	6.8	-13.9	-12.1	·	·	·	·
Cn1cccc1/C=N\NC(=O)C1COc2ccc(C(C)(C)C)cc2O1 (stereo not drawn)	0.5	-14.3	-14.8	8.2	50.7*	-3.4	24.6*	39.3	6.8	1.2
O=S(=O)(c1ccccc1Br)N(Cc1ccccc1)CC(O)COCc1ccccc1 (stereo not drawn)	4.8	·	-16.2	36.2*	58.9*	41.1	12.8	18.4	3.2	6.5
O=S(=O)(c1cccc(F)c1)N1CCN(c2nc(-c3cccnc3)nc3ccccc23)CC1	21.0	·	-16.6	19.4	61.1*	-6.3	24.1*	54.4*	8.5	11.4
COc1ccc(S(=O)(=O)N(C(=O)C(C)C)c2ccc3oc(=O)sc3c2)cc1	2.2	10.7	15.5	-8.2	0.3	3.5	·	·	·	·
Cn1cccc1C(=O)NC(=O)COC(=O)c1ccccc1O	19.4	8.0	-5.4	9.0	3.7	-10.3	·	·	·	·
COc1ccc2[nH]c(=O)c(CN(c3ccccc3)S(=O)(=O)c3ccccc3)cc2c1	8.7	-11.6	-28.6	31.9	51.7*	-26.3	25.7*	52.2*	7.2	15.7
CCOc1ccccc1-c1nc(-c2ccc(NC(=O)Cc3ccc(OC)cc3)cc2)no1	5.1	-9.6	4.3	21.7	-11.6	-5.4	·	·	·	·
CCC(C)(C)N(C(=O)CCC(=O)Nc1cc(C)on1)C(C(=O)NC(C)(C)C)c1ccc(OC)cc1 (stereo not drawn)	6.2	-3.1	-27.5	2.3	-7.5	-16.9	·	·	·	·
Nc1[nH]c(C(=O)c2ccccc2)c(-c2ccc(F)cc2)c1C(=O)c1c[nH]c2ccccc12	6.6	·	·	·	-32.4	·	·	·	·	·
O=c1[nH]c(CSc2nnc(-c3cccnc3)n2C2CCCCC2)nc2ccccc12	22.9	-7.8	-3.2	5.8	65.0*	-6.2	27.6*	55.9*	10.8	14.3
COc1cccc(NC(=O)CN(C)C(=O)c2cc(-c3ccccc3)nc3ccc(C)cc23)c1	11.3	·	·	·	74.2*	·	40.3*	61.5*	10.2	7.5
CCNC(=S)N/N=C/c1cc(C)n(-c2ccc(Cl)cc2)c1C	10.5	0.6	-29.7	15.2	100.7*	-16.5	11.7	77.1*	7.8	23.9
O=C1C=CC(=Nc2ccc(F)cc2)O1	2.2	·	·	·	-4.6	·	·	·	·	·
Cc1ccc(S(=O)(=O)N(C)[C@H]2C[C@H]3c4[nH]c5c(-c6ccccc6)cccc5c4CCN3C(=O)[C@H]2[C@H](C)O)cc1	3.1	·	·	·	44.3	·	·	·	·	·
COc1ccc2[nH]c(=O)c(CN(c3ccccc3OC)S(=O)(=O)c3ccccc3)cc2c1	10.1	-3.5	-14.8	8.0	73.7*	-33.9	32.6*	48.6*	8.6	8.9
COc1ccc(C#Cc2ccc3c(c2)c(=O)c2ccccc2n3C)cc1	5.9	-6.8	-13.4	13.1	-0.9	-16.3	·	·	·	·
CC(=O)c1c(C)[nH]c(C(=O)Nc2nc(-c3ccc(-c4ccccc4)cc3)cs2)c1C	28.8	-12.4	25.9	13.6	92.8*	30.1	70.9*	96.7*	26.5*	37.5*
Cc1noc(C)c1CSCC(=O)N(C)CC(=O)Nc1ccccc1C(F)(F)F	1.4	·	-9.4	4.1	-25.2	-4.6	·	·	·	·
Cc1ccc(NC(=O)CN(C)C(=O)c2cccc(S(=O)(=O)NCc3ccco3)c2)cc1	4.2	·	-9.2	3.5	1.3	-8.2	·	·	·	·
COc1cccc(NC(=O)CN(C)C(=O)c2cc(-c3cccc(Br)c3)nc3ccccc23)c1	9.8	·	11.3	18.1	79.2*	-13.4	39.5*	47.0	6.8	3.9
CCN1C(=O)C(CC(=O)Nc2ccc(OC)cc2)N(CCc2ccc(F)cc2)C1=S (stereo not drawn)	11.4	13.2	-2.1	5.7	68.7*	-7.7	42.2*	59.4*	13.2*	11.8
O=C1NCN(c2ccccc2)C12CCN(CCCC(c1ccc(F)cc1)c1ccc(F)cc1)CC2	37.3	-3.7	25.5	15.9	77.9*	39.9*	47.4*	48.1	20.2*	35.3
SMILES	TAAR1 ag	GPR7 antag	CHO parental Ca	OX1R antag-1	TAAR1 antag	OX1R antag-2	TAAR1 nonsel count	TAAR1 antag conf	Ga16 ag counter	TAAR1 ag count
Cc1ccc(NC(=O)c2oc3ccccc3c2COC(C)C)cc1S(=O)(=O)N1CCOCC1	4.0	·	-28.5	19.6	41.3	-1.1	·	·	·	·
CN(C)S(=O)(=O)c1cccc(NC(=O)COC(=O)CCSc2ccc(Cl)cc2)c1	10.0	2.7	-1.5	14.2	13.8	-12.5	·	·	·	·
Cc1c(C)n(Cc2ccc(F)cc2)c2ccc(C(=O)N3CCN(c4ccccn4)CC3)cc12	1.0	2.3	-15.8	22.1	14.9	-27.6	·	·	·	·
O=C1C=CC(=O)N1c1ccc2c(c1)Cc1cc(F)ccc1-2	13.9	·	·	·	48.3	·	·	·	·	·
COc1ccc(OC)c(CCNC(=O)c2ccccc2NC(=O)C2=C(C)OCCS2)c1	-0.1	-5.4	-19.7	18.5	8.1	-27.2	·	·	·	·
CN(C)S(=O)(=O)N1CCC(Oc2cccc(C(=O)NCCC3=CCCCC3)c2)CC1	12.7	21.1	1.5	36.9	81.3*	-7.3	43.3*	60.2*	12.7*	8.3
C#CCNC(=O)C1=C[C@H](c2csc3ccccc23)[C@@H](CCCO)[C@H](OCC)O1	4.8	-5.8	-24.4	25.7	9.1	-14.3	·	·	·	·
CCOCCCNC(=O)c1ccc(CS(=O)(=O)Cc2cccc(C)c2)o1	11.8	-14.8	-17.9	0.4	0.9	-29.6	·	·	·	·
CC(C)[C@H](NC(=O)c1c(F)cccc1F)C(=O)Nc1cccc(Br)c1	0.9	1.9	-16.1	4.6	-3.3	-20.1	·	·	·	·

Compound activity from PubChem BioAssay.
